HTRA1 inh – blocks human HTRA1 serine peptidase; Q92743; recombinant HTRA1, FP-rhodamine activity-based probe, fluorescence polarization; inhibition, % at 5.96 µM; 340,000 compounds, 0.5% hits; AID 504803; in the data active means inhibition above about 36%
SIAE primary – blocks human sialic acid acetylesterase; inhibition, % at 9.66 µM; AID 1053197; SIAE FP-Rh probe binding, fluorescence polarization; 370,000 compounds, 0.69% hits;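 active means inhibition above a cutoff: mean of compounds within the control limits plus 3 SD of those, cut at about 17% in these data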
pPAFAH FP inh – pPAFAH (human) enzyme inhibition; AID 463082; Q13093; inhibition, % at 3.39 µM; 330,000 compounds, 1.5% hits; recombinant pPAFAH, FP-rhodamine probe fluorescence polarization;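 active means inhibition above the mean inhibition across the screen plus 3 SD, cut at about 25% in these data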;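 further: inhibitors block binding of the rhodamine activity-based probe so polarization drops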
Target sequence (Q13093 whole entry, looked up): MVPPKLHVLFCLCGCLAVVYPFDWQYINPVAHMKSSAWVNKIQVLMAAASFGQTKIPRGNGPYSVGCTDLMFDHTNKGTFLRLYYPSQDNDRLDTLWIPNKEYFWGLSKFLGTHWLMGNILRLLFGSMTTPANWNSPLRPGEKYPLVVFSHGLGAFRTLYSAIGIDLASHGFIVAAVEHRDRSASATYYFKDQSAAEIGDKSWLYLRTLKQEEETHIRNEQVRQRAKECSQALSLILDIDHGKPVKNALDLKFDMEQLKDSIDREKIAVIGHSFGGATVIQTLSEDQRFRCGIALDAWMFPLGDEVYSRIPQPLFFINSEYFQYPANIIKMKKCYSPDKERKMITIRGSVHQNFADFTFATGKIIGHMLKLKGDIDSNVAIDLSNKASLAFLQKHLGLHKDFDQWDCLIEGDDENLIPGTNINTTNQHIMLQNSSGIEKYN
TCR CD3 inh – human TCR-CD3 binding inhibition; TAMRA-labeled TCR probe fluorescence, biochemical; inhibition, % at 9.4 µM; 360,000 compounds, 0.37% hits; AID 651800; in the data active means inhibition above about 19%;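 further: recombinant mutant TCR 2C K166C tagged with TAMRA read by polarization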
ABHD4 inh – ABHD4 (mouse) inhibition, primary FP screen; AID 720543; inhibition, % at 8.92 µM; 370,000 compounds, 0.54% hits; purified mABHD4, FP-Rh probe fluorescence polarization;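 active means inhibition exceeding the mean over every tested compound plus 3 SD, cut at about 30% in these data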
Target sequence (Q8VD66 whole entry, looked up): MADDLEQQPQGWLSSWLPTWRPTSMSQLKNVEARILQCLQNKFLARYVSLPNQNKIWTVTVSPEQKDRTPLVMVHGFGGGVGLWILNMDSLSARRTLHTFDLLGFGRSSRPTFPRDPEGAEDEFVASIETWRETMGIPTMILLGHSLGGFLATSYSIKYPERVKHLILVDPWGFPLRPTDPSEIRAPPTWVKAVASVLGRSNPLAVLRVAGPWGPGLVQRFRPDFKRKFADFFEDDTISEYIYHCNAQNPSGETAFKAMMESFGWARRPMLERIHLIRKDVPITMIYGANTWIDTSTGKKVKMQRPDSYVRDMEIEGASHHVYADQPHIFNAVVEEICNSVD
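Assay system: wild-type mouse ABHD4 protein; compound: single nominal dose of 8.92 µM, 0.89% DMSO final; schedule: 45 min + 60 min at 25 °C; measured by: FP readout, ex 525 nm / em 598 nm; evaluation: % inhibition of FP-Rh probe binding versus controls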
Each line names hits and unclear results; the compound was inactive in the other large screens. Hits are enriched below; roughly 2.3% of the tested compounds scored in any of these assays.

CCOc1cc(NS(=O)(=O)c2ccccc2)c(OCC)cc1NC(=O)c1ccco1	pPAFAH FP inh 31
O=S(=O)(NCCCc1ccccc1)c1ccc(F)c(F)c1	pPAFAH FP inh 29
CC(=O)c1cc(-c2cccc([N+](=O)[O-])c2)c(=O)n2c1CCC2	none (no result: HTRA1 inh, pPAFAH FP inh, TCR CD3 inh)
COc1ccc(/C=C/C(=O)NC2=NCCS2)c(OC)c1	none (no result: HTRA1 inh, pPAFAH FP inh, TCR CD3 inh)
O=C1CC(c2cccc(Br)c2)c2cc3c(cc2N1)CCC3 (stereo not drawn)	pPAFAH FP inh 28.0
COc1ccc(S(=O)(=O)Nc2cccc(F)c2)cc1C	pPAFAH FP inh 26.5
CCN(CC)C(=O)Oc1ccc(Cl)c2cccnc12	none
CC(=O)Nc1cc(-c2ccoc2)cn2c(-c3ccccc3)cnc12	none (no result: HTRA1 inh, pPAFAH FP inh)
Cc1cc(C)c(NC(=O)COC(=O)c2ccc([N+](=O)[O-])s2)c(C)c1	none
Cc1cc(N2CCN(CC(C)(C)O)C[C@H]2C)ccc1N1CCN(CC(C)(C)O)[C@@H](C)C1	none (no result: HTRA1 inh, pPAFAH FP inh)
O=C(Nc1cccc(C(F)(F)F)c1)Oc1ccc(Cl)c2cccnc12	HTRA1 inh 45.8
CN1CCN(C(=O)c2ccc(CS(=O)Cc3ccc(Cl)cc3)o2)CC1 (stereo not drawn)	none
COC(=O)CCCC1=CC2=CC(=O)C(C)(OC(=O)C3CCCC3)C(=O)C2=CO1 (stereo not drawn)	pPAFAH FP inh 31.9 (no result: SIAE primary, TCR CD3 inh, ABHD4 inh)
CCC(C(=O)Nc1ccccc1N1CCCC1)c1cccc(C)c1 (stereo not drawn)	none (no result: HTRA1 inh, pPAFAH FP inh, TCR CD3 inh)
CCOc1ccc(N=Cc2ccc([N+](=O)[O-])cc2)c(O)c1	ABHD4 inh 35 (no result: pPAFAH FP inh)
Cc1ccccc1-n1c(C)cc(/C=C(\C#N)C(=O)NCC2CCCO2)c1C (stereo not drawn)	pPAFAH FP inh 26
Cc1ccc(Nc2cc(C)nn2-c2nc(C)cc(C)n2)cc1	none
COc1ccc(C2=Nn3c(nnc3C3CCCCC3)SC2)cc1	none (no result: HTRA1 inh, pPAFAH FP inh, TCR CD3 inh)
CC(C)(C)OC(=O)NCCCC1=CC2=CC(=O)C(C)(O)C(=O)C2=CO1 (stereo not drawn)	pPAFAH FP inh 32.2 (no result: HTRA1 inh, SIAE primary, TCR CD3 inh, ABHD4 inh)
O=C(CSc1ccc(Cl)cc1)Nc1ccc(N2CCN(c3ccccc3)CC2)c(F)c1	none
CC1=C(C#N)C(=O)N(C2CCS(=O)(=O)C2)C(=O)/C1=C\c1ccc(C)o1 (stereo not drawn)	pPAFAH FP inh 37 (no result: HTRA1 inh, SIAE primary, TCR CD3 inh, ABHD4 inh)
Cc1ccccc1NC(=O)CCS(=O)(=O)c1ccccc1	none (no result: HTRA1 inh, pPAFAH FP inh, TCR CD3 inh)
O=Cc1nc(Nc2cc(F)cc(F)c2)nc(NC2CCCC2)n1	none (no result: HTRA1 inh, pPAFAH FP inh, TCR CD3 inh)
Cc1ccccc1NS(=O)(=O)c1ccc(NC(=O)c2ccco2)cc1	pPAFAH FP inh 29
CC(=O)c1cc(F)c(N2CCN(CCC#N)CC2)cc1C	SIAE primary 27
Cc1ccc(C2CC(=O)N3CN(c4ccc(Br)cc4)CSC3=C2C#N)o1 (stereo not drawn)	pPAFAH FP inh 56.3
Cc1ccc(Nc2cc(C)nn2-c2nc(C)cc(=O)[nH]2)cc1	HTRA1 inh 49.6, pPAFAH FP inh 29.9 (no result: SIAE primary, TCR CD3 inh, ABHD4 inh)
O=c1c2cccnc2[nH]c(=S)n1Cc1ccccc1	none
CCOC(=O)N1CCN(c2cc(C)c(C(C)=O)cc2F)CC1	none
CC(C)NC(=O)C1(C)CN(S(C)(=O)=O)CC(=O)N1CCc1ccccc1 (stereo not drawn)	none (no result: HTRA1 inh, pPAFAH FP inh)
CCCCCCCCN1C(=O)[C@@H](CC(=O)N2CCOCC2)C[C@@]2(C(=O)OC)C1=C[C@H](COCc1ccccc1)O[C@@H]2C	none (no result: HTRA1 inh, pPAFAH FP inh, TCR CD3 inh)
O=C(Nc1ccc(C(O)(C(F)(F)F)C(F)(F)F)cc1)c1ccccc1C(F)(F)F	none (no result: HTRA1 inh, pPAFAH FP inh, TCR CD3 inh)
CS(=O)(=O)c1nc(S(=O)(=O)c2ccc(Cl)cc2)c(N2CCN(CCO)CC2)s1	none
N#C/C(=C(/O)CCl)c1nc2c(s1)CCc1ccccc1-2	ABHD4 inh 32
Oc1ccc(CN2CCN(Cc3ccccc3)CC2)c2cccnc12	none
CCOC(=O)c1c(C)[nH]c(C(=O)OCc2ccccc2F)c1C	pPAFAH FP inh 29
C=CCN=C1NC(c2ccc(F)cc2)C(C(=O)OC)=C(C)N1Cc1ccccc1C(F)(F)F (stereo not drawn)	none (no result: HTRA1 inh, pPAFAH FP inh)
O=C1Nc2ccccc2C12NCCc1c2[nH]c2ccccc12 (stereo not drawn)	none
Brc1ccc2cccnc2c1	none
CCOC(=O)c1c(NC(=O)COc2ccccc2OCC)sc2c1CC(C)(C)NC2(C)C	none (no result: SIAE primary, TCR CD3 inh, ABHD4 inh)
CCCSc1nsc(NC(=O)CCC)n1	pPAFAH FP inh 31
Cc1ccc(C)c(S(=O)(=O)N2CCN(C(=O)c3ccc(N4CCCC4)c([N+](=O)[O-])c3)CC2)c1	pPAFAH FP inh 25
CC(=O)NC(c1ccc(C)cc1)c1cc([N+](=O)[O-])c2cccnc2c1O (stereo not drawn)	pPAFAH FP inh 28
CN(C(=O)c1ccccn1)c1nnc(-c2cccnc2)s1	none
O=[N+]([O-])c1cc(Cl)c(O)c2ncccc12	HTRA1 inh 55 (no result: pPAFAH FP inh)
CC(=O)N[C@@H](C)CCc1ccc(Oc2ccc(OC(C)C)nc2)cc1	none (no result: HTRA1 inh, pPAFAH FP inh, TCR CD3 inh)
CSc1ccc(CN2CCN(CC=C(C)C)C(CCO)C2)cc1 (stereo not drawn)	pPAFAH FP inh 25.4
O=C(N/N=C/c1ccc([N+](=O)[O-])o1)c1cc2ccccc2o1	pPAFAH FP inh 30
CCC(c1nc2ccccc2[nH]1)N(C(=O)C1=NNC(=O)CC1)c1ccccc1 (stereo not drawn)	none (no result: HTRA1 inh, pPAFAH FP inh)
COc1ccc(CNS(=O)(=O)/C=C/c2cc(C)ccc2CNC(=O)OC(C)(C)C)cc1	none (no result: HTRA1 inh, pPAFAH FP inh, TCR CD3 inh)
C=CCN=C1NC(c2ccccc2C(F)(F)F)C(C(=O)OC)=C(C)N1Cc1ccccc1C(F)(F)F (stereo not drawn)	none (no result: HTRA1 inh, pPAFAH FP inh)
O=[N+]([O-])c1cc([N+](=O)[O-])c2cccnc2c1Oc1ccccc1O	none
COc1ccc(C(=O)CC(=O)Nc2ccc([N+](=O)[O-])cc2)cc1	pPAFAH FP inh 27
CCC(C)Nc1nc(N)c([N+](=O)[O-])c(Nc2cc(OC)ccc2OC)n1 (stereo not drawn)	pPAFAH FP inh 29
NS(=O)(=O)c1ccc(NC(=O)COC(=O)c2ccc([N+](=O)[O-])s2)cc1	pPAFAH FP inh 33.3
COc1ccccc1-c1cc(-c2ccc(O)cc2)nc(N)c1C#N	pPAFAH FP inh 30
CC(C)N1CCc2c(sc(NC(=O)C(F)(F)F)c2-c2nc3ccccc3s2)C1	none (no result: HTRA1 inh, pPAFAH FP inh, TCR CD3 inh)
O=C(CSc1nc2ccc(Nc3nc(N4CCOCC4)nc(N4CCOCC4)n3)cc2s1)Nc1ccccc1	none (no result: HTRA1 inh, pPAFAH FP inh)
CC(=O)c1ccc(OC(C)C)c(CSc2nc(O)cc(=O)[nH]2)c1	pPAFAH FP inh 28

Screening results deposited in PubChem BioAssay by The Scripps Research Institute Molecular Screening Center.
